Measurements from ChEMBL document CHEMBL2321723, “Synthesis and mechanistic studies of novel spin-labeled combretastatin derivatives as potential antineoplastic agents” (Bioorg Med Chem, 2013).
Calls of active or inactive are those of the source. No cut-off for these calls is given here.

Legend:
HeLa [1] = test: Cytotoxicity against human HeLa cells after 24 hrs by MTT assay; assay type: functional, cell-based
How it was run: (§1)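 MTT assay in RPMI 1640 with 10% fetal calf serum, 2 mM L-glutamine and […]. Log-phase cells seeded, attached 24 h at 37 °C and 5% CO₂, then treated at 0–100 μM. Compounds dissolved in DMSO (1 mg/mL stock), DMSO below 0.1% in wells. Five wells per concentration, triplicate experiments. Blank-corrected OD taken as % of untreated growth, IC50 = 50% inhibition.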

HepG2 = test: Cytotoxicity against human HepG2 cells after 24 hrs by MTT assay; assay type: functional, cell-based; how it was run: as §1
K562 = test: Cytotoxicity against human K562 cells after 24 hrs by MTT assay; assay type: functional, cell-based; how it was run: as §1
[2] = Cytotoxicity against human […] cells after 24 hrs by MTT assay; assay type: functional, cell-based; how it was run: as §1
HeLa [3] = test: Cell cycle arrest in human HeLa cells assessed as accumulation in G1 phase at 1.5 uM after 36 hrs by PI-staining based flow cytometric analysis (reference value: 47.36%); assay type: functional
How it was run: (§2)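 HeLa cells (1 × 10⁵) exposed 36 h to 0, 0.375, 1.5 or 3 μM; washed twice in ice-cold PBS, harvested and fixed. Then RNase A (0.1 mg/mL, 37 °C, 30 min) and propidium iodide staining (30 min on ice, dark). Flow cytometry gave sub-G1, G1, S and G2 fractions, compared with untreated cultures.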

HeLa [4] = test: Induction of apoptosis in human HeLa cells at 0.375 uM after 24 hrs by FITC/AnnexinV-based flow cytometric analysis (reference value: 0.98%); assay type: functional
HeLa [5] = test: Cell cycle arrest in human HeLa cells assessed as accumulation in G1 phase after 36 hrs by PI-staining based flow cytometric analysis; assay type: functional; how it was run: as §2
HeLa [6] = test: Cell cycle arrest in human HeLa cells assessed as accumulation in subG1 phase after 36 hrs by PI-staining based flow cytometric analysis; assay type: functional; how it was run: as §2
HeLa [7] = test: Induction of apoptosis in human HeLa cells assessed as early apoptotic cells at 0.375 to 3 uM after 24 hrs by FITC/AnnexinV-based flow cytometric analysis (reference value: 0.17%); assay type: functional
HeLa [8] = test: Cell cycle arrest in human HeLa cells assessed as accumulation in subG1 phase at 0.375 uM after 36 hrs by PI-staining based flow cytometric analysis (reference value: 0.2%); assay type: functional; how it was run: as §2
HeLa [9] = test: Cell cycle arrest in human HeLa cells assessed as accumulation in subG1 phase at 1.5 uM after 36 hrs by PI-staining based flow cytometric analysis (reference value: 0.2%); assay type: functional; how it was run: as §2
HeLa [10] = test: Cell cycle arrest in human HeLa cells assessed as accumulation in G1 phase at 0.375 uM after 36 hrs by PI-staining based flow cytometric analysis (reference value: 47.36%); assay type: functional; how it was run: as §2
HeLa [11] = test: Cell cycle arrest in human HeLa cells assessed as accumulation in subG1 phase at 3 uM after 36 hrs by PI-staining based flow cytometric analysis (reference value: 0.2%); assay type: functional; how it was run: as §2
HeLa [12] = test: Induction of apoptosis in human HeLa cells at 1.5 uM after 24 hrs by FITC/AnnexinV-based flow cytometric analysis (reference value: 0.98%); assay type: functional
HeLa [13] = test: Cell cycle arrest in human HeLa cells assessed as accumulation in G1 phase at 3 uM after 36 hrs by PI-staining based flow cytometric analysis (reference value: 47.36%); assay type: functional; how it was run: as §2
Capra hircus [14] = species on record: Capra hircus; test: Inhibition of goat tubulin polymerization at 3 uM after 30 mins by transmission electron microscopic analysis
How it was run: (§3)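 Microtubule protein from goat brain purified by repeated warm polymerisation and cold depolymerisation cycles with glycerol, ATP and GTP. Tubulin incubated ± compound 30 min at 37 °C in 80 mM PIPES pH 6.9, 1 mM MgCl₂, […], 30% glycerol, 1 mM GTP. Fixed in 0.5% glutaraldehyde, grids stained with uranyl acetate, viewed by TEM at 100 kV.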

HeLa [15] = test: Cell cycle arrest in human HeLa cells assessed as decrease in G2 phase after 36 hrs by PI-staining based flow cytometric analysis; assay type: functional; how it was run: as §2
Capra hircus [16] = species on record: Capra hircus; test: Inhibition of goat tubulin polymerization assessed as club shaped cytoskeleton at 3 uM after 30 mins by transmission electron microscopic analysis; how it was run: as §3
HeLa [17] = test: Cell cycle arrest in human HeLa cells assessed as decrease in S phase after 36 hrs by PI-staining based flow cytometric analysis; assay type: functional; how it was run: as §2
HeLa [18] = test: Induction of apoptosis in human HeLa cells assessed as late apoptotic cells at 0.375 to 3 uM after 24 hrs by FITC/AnnexinV-based flow cytometric analysis (reference value: 0.81%); assay type: functional
HeLa [19] = test: Induction of apoptosis in human HeLa cells at 3 uM after 24 hrs by FITC/AnnexinV-based flow cytometric analysis (reference value: 0.98%); assay type: functional

Compound | IC50 (HeLa [1]; hela) | IC50 (HepG2; hepg2) | IC50 (K562; k562) | IC50 [2] | further results
COc1ccc(/C=C\c2cc(OC)c(OC)c(OC)c2)cc1NC(=O)C1=CC(C)(C)N([O])C1(C)C | 42300 nM | 38800 nM | > 100 µM | > 100 µM | –
COc1ccc(/C=C\c2cc(OC)c(OC)c(OC)c2)cc1NC(=O)[C@H](Cc1c[nH]c2ccccc12)NC(=O)OC1CC(C)(C)N([O])C(C)(C)C1 | 2080 nM | 2270 nM | 0.56 µM | 3.55 µM | –
COc1ccc(/C=C\c2cc(OC)c(OC)c(OC)c2)cc1NC(=O)[C@H](Cc1ccccc1)NC(=O)OC1CC(C)(C)N([O])C(C)(C)C1 | 8370 nM | 280 nM | 5.8 µM | 6.33 µM | –
COc1ccc(/C=C\c2cc(OC)c(OC)c(OC)c2)cc1NC(=O)[C@H](CCSC)NC(=O)OC1CC(C)(C)N([O])C(C)(C)C1 | 1160 nM | 2050 nM | 4.15 µM | 1.68 µM | –
COc1ccc(/C=C\c2cc(OC)c(OC)c(OC)c2)cc1NC(=O)[C@H](C)NC(=O)OC1CC(C)(C)N([O])C(C)(C)C1 | 390 nM | 730 nM | 1.56 µM | 0.96 µM | –
COc1ccc(/C=C\c2cc(OC)c(OC)c(OC)c2)cc1NC(=O)C1CC(C)(C)N([O])C(C)(C)C1 | 59200 nM | 51200 nM | 16.9 µM | 42.5 µM | –
COc1ccc(/C=C\c2cc(OC)c(OC)c(OC)c2)cc1N | – | – | – | – | IC50 (HeLa [1]; Homo sapiens, HeLa, 24 h): 403 nM; IC50 (HepG2; Homo sapiens, HepG2, 24 h): 28 nM; IC50 (K562; Homo sapiens, K562, 24 h): 0.12 µM; IC50 ([2]; Homo sapiens, 24 h): 0.014 µM
CC[C@H](C)[C@H](NC(=O)OC1CC(C)(C)N([O])C(C)(C)C1)C(=O)Nc1cc(/C=C\c2cc(OC)c(OC)c(OC)c2)ccc1OC | 2330 nM | 2190 nM | 18.8 µM | 3.07 µM | –
COc1ccc(/C=C\c2cc(OC)c(OC)c(OC)c2)cc1NC(=O)C1CC(C)(C)N([O])C1(C)C (stereo not drawn) | 7600 nM | 25000 nM | 10.4 µM | 4.93 µM | –
COc1ccc(/C=C\c2cc(OC)c(OC)c(OC)c2)cc1NC(=O)[C@@H]1CCCN1C(=O)OC1CC(C)(C)N([O])C(C)(C)C1 | 3390 nM | 4480 nM | 5.53 µM | 4.71 µM | –
COc1cc([C@@H]2c3cc4c(cc3[C@@H](O[C@@H]3O[C@@H]5CO[C@@H](C)O[C@H]5[C@H](O)[C@H]3O)[C@H]3COC(=O)[C@H]23)OCO4)cc(OC)c1O [ETOPOSIDE] | – | – | – | – | IC50 (HeLa [1]; Homo sapiens, HeLa, 24 h): 17700 nM; IC50 (HepG2; Homo sapiens, HepG2, 24 h): 104000 nM; IC50 (K562; Homo sapiens, K562, 24 h): 2.85 µM; IC50 ([2]; Homo sapiens, 24 h): 26.9 µM
COc1ccc(/C=C\c2cc(OC)c(OC)c(OC)c2)cc1NC(=O)CNC(=O)OC1CC(C)(C)N([O])C(C)(C)C1 | 410 nM | 980 nM | 1.09 µM | 0.39 µM | Activity (HeLa [3]): 85.82%; Activity (HeLa [4]): 43.99%; Activity (HeLa [5]): Dose-dependent effect; Activity (HeLa [6]): Dose-dependent effect; Activity (HeLa [7]): 52.6%; Activity (HeLa [8]): 1.14%; Activity (HeLa [9]): 16.71%; Activity (HeLa [10]): 32.85%; Activity (HeLa [11]): 32.42%; Activity (HeLa [12]): 55.75%; Activity (HeLa [13]): 96.25%; inhibition (Capra hircus [14]): Active; Activity (HeLa [15]): Dose-dependent effect; inhibition (Capra hircus [16]): Active; Activity (HeLa [17]): Dose-dependent effect; Activity (HeLa [18]): 13.96%; Activity (HeLa [19]): 66.54%
COc1ccc(/C=C\c2cc(OC)c(OC)c(OC)c2)cc1NC(=O)C1=CC(C)(C)N([O])C(C)(C)C1 | 8570 nM | 10700 nM | 15.6 µM | 6.21 µM | –
COc1ccc(/C=C\c2cc(OC)c(OC)c(OC)c2)cc1NC(=O)[C@@H](NC(=O)OC1CC(C)(C)N([O])C(C)(C)C1)C(C)C | 150 nM | 1050 nM | 12 µM | 0.43 µM | –
